Assay results taken from the EternaBench riboswitch data.

System: MS2 coat protein
Experiment: apparent Kd, MS2 coat protein; higher = weaker binding; RNA-MaP array
How it was run: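 Designed RNAs were transcribed on an Illumina sequencing chip from sequenced DNA templates. They were incubated at room temperature with fluorescently labeled MS2 coat protein at 1.5 nM to 3 μM, for 0.8–1.5 h at the lowest to 10–20 min at the highest concentrations, in Tris-HCl pH 7.5 buffer with KCl, MgCl2, BSA, DTT, tRNA and Tween20, with or without input ligand. Apparent Kd is the median of per-cluster binding-curve fits. Designs measured on fewer than 10 clusters were excluded.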

[1] = designed as: ON switch for flavin mononucleotide, no ligand
[2] = ligand present: flavin mononucleotide, designed as: ON switch for flavin mononucleotide
[3] = designed as: OFF switch for flavin mononucleotide, no ligand
[4] = ligand present: flavin mononucleotide, designed as: OFF switch for flavin mononucleotide
[5] = designed as: ON switch for tryptophan, no ligand
[6] = ligand present: tryptophan, designed as: ON switch for tryptophan

“CAAAACAUGAGGAUCACCCAUGUAGAUACGUGAAAAUUAUGGGAGGAUAUACAAUAGGACUGUAUGAAGAAGGCCCGAAAGCCA” was tested. Which “apparent Kd” value [1] did it give?
Its value is 20 nM.

And the “apparent Kd” value [2]?
Its value is 18.5 nM.

How did the “apparent Kd” value [3] turn out when “UAUGUCGGGAAGAAGGUAAUAACGGGAUUGACAUGAGGAUCACCCAUGUGUACGAGUUAGUUGCUUAAGGAUAUUCUCGCCCAU” was run?
Its value is 6.37 nM.

What about the “apparent Kd” value [4] of the same sequence?
The value was 5.73 nM.

For “ACCCGACAAGUGAGGAUAUUGAUAAGAGGAGCUUACAAGAAGGCACAUGAGGAUCACCCAUGUAUUAAGUGAAG”, which “apparent Kd” value [3] is on record?
Its value is 7.97 nM.

What about the “apparent Kd” value [4] of the same sequence?
Its value is 9.8 nM.

Which results are given for “CAUCAAAAGCUAGGAUAUACCUAGAGUACCGGAACAUGAGGAUCACCCAUGUUAGAGUGAUGCUGGUAGAAGGAGCUGGUAAAG”?
apparent Kd [1]: 31.9 nM; apparent Kd [2]: 15.8 nM

How did the “apparent Kd” value [3] turn out when “GCUGUAGAAGGAUAUCACAGGAUGGACAUGAGGAUCACCCAUGUUCUUUACUCCGCACCUUGAGAAGGUCUAAGUC” was run?
Its value is 6.27 nM.

And the “apparent Kd” value [4]?
The value was 5.88 nM.

For “AAAGCUACCAAAGGAUAUUGUUUCCAUCACACAUGAGGAUCACCCAUGUAGCCAUAAACGGAUCGCAAGAAGGUUGGGAAAGUG”, which “apparent Kd” value [1] is on record?
The value was 18.3 nM.

And the “apparent Kd” value [2]?
Its value is 9.07 nM.

With “UAUCACUGGCAGAAGGUUCUCGGAAGCGAUGGUACUCUAUACAUGAGGAUCACCCAUGUCUACGGAAAGGAUAUGCCAUUGCGA” as the sequence, how does the “apparent Kd” value [3] read?
The value was 70 nM.

What about the “apparent Kd” value [4] of the same sequence?
The value was 176 nM.

Which “apparent Kd” value [1] does the source give for “GACGCGAGCGCACUUACAUGAGGAUCACCCAUGUGUUCCGAAAGAAGGGCUAGUGUACCCGCAGAGCAGGAUAUUUCGAUUUGC” here?
The value was 186 nM.

What about the “apparent Kd” value [2] of the same sequence?
The value was 121 nM.

“AAAGGAUUCAAGAAGGUACCCUAACAUGAGGAUCACCCAUGUCUCGGUGGCAUCAAGGUACCUGGUAAGGAUAUUGCAACCACU” was tested. Which “apparent Kd” value [1] did it give?
The value was 39.4 nM.

And the “apparent Kd” value [2]?
Its value is 33.2 nM.

Which results are given for “UGACUGUGUGAGAAGGUGUUCCGCGCCCGGCCACAAGGAUAUCACAACGCUGCCCUACAUGAGGAUCACCCAUGUGAUUGCUAC”?
apparent Kd [1]: 29.5 nM; apparent Kd [2]: 25.8 nM

With “CUUCAGGGUGCGGCCGCCACUUAUUAGGUGCUUGCGACGCCAGCACAUGAGGAUCACCCAUGUUCAAGGACCGGGCACCACCUUU” as the sequence, how does the “apparent Kd” value [5] read?
Its value is 11.5 nM.

And the “apparent Kd” value [6]?
The value was 12.6 nM.

What does the source list for “AACCGACAUGAGGAUCACCCAUGUGAGGAUAUGUUCGAGCUGGCAGGACCACCCUGGGACAGAAGGCACGUGAA”?
apparent Kd [3]: 11.2 nM; apparent Kd [4]: 17.7 nM

What does the source list for “UUUUUCCUGUAUAUCGGUACAUGAGGAUCACCCAUGUUCCCAGAGGAUAUUUGAUGGUGGGUAACAAAGAAGGCUGGCUACAGG”?
apparent Kd [1]: 20.6 nM; apparent Kd [2]: 9.31 nM

For “ACAAUCACAUGAGGAUCACCCAUGUUAGACAGGGUCAAUGUGAAGGAUAUGAACAAUGAAAAUACUCAGAAGGUCAUAUUGAAA”, which “apparent Kd” value [1] is on record?
The value was 192 nM.

What about the “apparent Kd” value [2] of the same sequence?
The value was 27.4 nM.

With “CGUGGCAAUCAAGGAUAUCACUUCUAGAUACCGUGAGAAGGUGAGCGUCUCUGCAAAGAGCGGGACAUGAGGAUCACCCAUGUA” as the sequence, how does the “apparent Kd” value [1] read?
Its value is 255 nM.

And the “apparent Kd” value [2]?
Its value is 162 nM.

For “AAACUAUGAGGAUAUACAUGAGGAUCACCCAUGUCGGUACUGGUAUGGCCCUGAUCCCGUAGAAGGCAUCGGUC”, which “apparent Kd” value [3] is on record?
The value was 369 nM.

And the “apparent Kd” value [4]?
The value was 436 nM.

How did the “apparent Kd” value [5] turn out when “GACGGCUCGACGGCCGCCACUCCCUCCGACUGAAGGCACAGUGGACAUGAGGAUCACCCAUGUCCGAGGACCGGGUCGAUCCUGG” was run?
The value was 17.7 nM.

And the “apparent Kd” value [6]?
Its value is 17.6 nM.

How did the “apparent Kd” value [3] turn out when “CGGCAACUGUAGAAGGAGCAUCCCACAUCUAAGCUAGGAUAUACGUAAUGUAUGUACAUGAGGAUCACCCAUGUGUGCACCAGG” was run?
Its value is 26.4 nM.

And the “apparent Kd” value [4]?
The value was 24.2 nM.

“AACAUGUCUCAAGGAUAUAAAACGCUAAAUGGCUUAGAAGGUGAGGCCGCUGUGAGGAUCCCUGACAUGAGGAUCACCCAUGUC” was tested. Which “apparent Kd” value [1] did it give?
The value was 10.8 nM.

And the “apparent Kd” value [2]?
The value was 9.76 nM.

For “CCUUAUUCAUAGAAGGAGUUCAUCCUACGUGGACUAGGAUAUAUAUUCGACAUGAGGAUCACCCAUGUAUCUGAGAUCGUGGUA”, which “apparent Kd” value [3] is on record?
The value was 29.3 nM.

And the “apparent Kd” value [4]?
The value was 26.2 nM.

Which “apparent Kd” value [3] does the source give for “ACAAUGUGAGGAUAUCGUAAGCAUGACUAUGGCGCUAACACCGAGAAGGCACAUGAGGAUCACCCAUGUCCUGA” here?
The value was 6.84 nM.

What about the “apparent Kd” value [4] of the same sequence?
Its value is 10.7 nM.

What does the source list for “AUCUCUGACUAAGGAUAUGCGGCAAAGAGCCUCUCAGAAAACAUGAGGAUCACCCAUGUAUGGACGCAGAAGGUAGUAGCCCAC”?
apparent Kd [1]: 9.06 nM; apparent Kd [2]: 21.4 nM

How did the “apparent Kd” value [3] turn out when “ACCCAUUUGUUAGGAUAUGACUCGAGACAGGUACAUGAGGAUCACCCAUGUUGUACAGGACCGUCUCAGAAGGAACGAACGUAU” was run?
The value was 9.64 nM.

What about the “apparent Kd” value [4] of the same sequence?
The value was 8.75 nM.

Which results are given for “GGAUGUAGACAGGAUAUUGCCAUUCCAAUGCGCCAAGAAGGGUCUACAUGAGGAUCACCCAUGUAAAGAAUAGG”?
apparent Kd [3]: 207 nM; apparent Kd [4]: 106 nM

Which “apparent Kd” value [3] does the source give for “CCGCGCACUGGAGGAUAUAAUCGAACAUGAGGAUCACCCAUGUUAGACGUGGUACGAGCGUUCCAUUAGAAGGCCACUCUGCGU” here?
Its value is 27.1 nM.

And the “apparent Kd” value [4]?
The value was 52.8 nM.

Which results are given for “UCGGACGGAGGAUAUACUAUGACUCCCACGGCAUGUUACGCACAUGAGGAUCACCCAUGUAGAAGGCCGCCUAA”?
apparent Kd [3]: 4.27 nM; apparent Kd [4]: 7.41 nM
